According to ChEMBL document CHEMBL1135185, “Synthesis and PTP1B inhibition of 1,2-naphthoquinone derivatives as potent anti-diabetic agents” (Bioorg Med Chem Lett, 2002):
Calls of active or inactive are those of the source. No cut-off for these calls is given here.

Columns and labels:
[1] = molecular target: T1, Tyrosine-protein phosphatase non-receptor type 1 (Homo sapiens, UniProt P18031); assay: In vitro inhibitory activity against recombinant human protein-tyrosine phosphatase 1B (PTP1B) using fluorescein diphosphate (FDP) as a substrate
T1 sequence (P18031 whole entry): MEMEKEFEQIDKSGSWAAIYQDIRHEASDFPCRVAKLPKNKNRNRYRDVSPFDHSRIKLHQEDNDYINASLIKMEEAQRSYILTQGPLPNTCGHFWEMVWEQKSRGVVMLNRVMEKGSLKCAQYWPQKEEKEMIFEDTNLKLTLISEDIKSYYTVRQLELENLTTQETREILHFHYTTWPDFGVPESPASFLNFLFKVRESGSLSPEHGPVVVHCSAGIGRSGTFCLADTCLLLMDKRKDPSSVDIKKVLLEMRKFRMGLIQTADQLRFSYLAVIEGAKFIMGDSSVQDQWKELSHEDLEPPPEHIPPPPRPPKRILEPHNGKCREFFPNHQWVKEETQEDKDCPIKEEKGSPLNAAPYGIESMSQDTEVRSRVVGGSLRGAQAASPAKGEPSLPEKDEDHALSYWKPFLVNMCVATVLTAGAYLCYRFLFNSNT
How it was run: (§1)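 Recombinant human PTP1B enzyme, fluorescein diphosphate (FDP) as substrate. Enzyme activity was followed by fluorescence measurement. IC50 values were obtained by direct regression curve analysis.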

[2] = molecular target: T1, Tyrosine-protein phosphatase non-receptor type 1; assay: In vitro inhibitory activity against recombinant human protein-tyrosine phosphatase 1B (PTP1B) using fluorescein diphosphate (FDP) as a substrate; Not active; how it was run: as §1
[3] = molecular target: T1, Tyrosine-protein phosphatase non-receptor type 1; assay: Inhibition of human Protein-tyrosine phosphatase 1B (PTP1B) using fluorescein diphosphate (FDP); how it was run: as §1
[4] = In vitro inhibitory activity against recombinant […] Yop using fluorescein diphosphate (FDP) as a substrate
[5] = molecular target: Receptor-type tyrosine-protein phosphatase F (Homo sapiens, UniProt P10586); assay: In vitro inhibitory activity against recombinant human LAR using fluorescein diphosphate (FDP) as a substrate
[6] = molecular target: T2, Receptor-type tyrosine-protein phosphatase C (Homo sapiens, UniProt P08575); assay: In vitro inhibitory activity against recombinant human CD45 using fluorescein diphosphate (FDP) as a substrate
T2 sequence (P08575 whole entry): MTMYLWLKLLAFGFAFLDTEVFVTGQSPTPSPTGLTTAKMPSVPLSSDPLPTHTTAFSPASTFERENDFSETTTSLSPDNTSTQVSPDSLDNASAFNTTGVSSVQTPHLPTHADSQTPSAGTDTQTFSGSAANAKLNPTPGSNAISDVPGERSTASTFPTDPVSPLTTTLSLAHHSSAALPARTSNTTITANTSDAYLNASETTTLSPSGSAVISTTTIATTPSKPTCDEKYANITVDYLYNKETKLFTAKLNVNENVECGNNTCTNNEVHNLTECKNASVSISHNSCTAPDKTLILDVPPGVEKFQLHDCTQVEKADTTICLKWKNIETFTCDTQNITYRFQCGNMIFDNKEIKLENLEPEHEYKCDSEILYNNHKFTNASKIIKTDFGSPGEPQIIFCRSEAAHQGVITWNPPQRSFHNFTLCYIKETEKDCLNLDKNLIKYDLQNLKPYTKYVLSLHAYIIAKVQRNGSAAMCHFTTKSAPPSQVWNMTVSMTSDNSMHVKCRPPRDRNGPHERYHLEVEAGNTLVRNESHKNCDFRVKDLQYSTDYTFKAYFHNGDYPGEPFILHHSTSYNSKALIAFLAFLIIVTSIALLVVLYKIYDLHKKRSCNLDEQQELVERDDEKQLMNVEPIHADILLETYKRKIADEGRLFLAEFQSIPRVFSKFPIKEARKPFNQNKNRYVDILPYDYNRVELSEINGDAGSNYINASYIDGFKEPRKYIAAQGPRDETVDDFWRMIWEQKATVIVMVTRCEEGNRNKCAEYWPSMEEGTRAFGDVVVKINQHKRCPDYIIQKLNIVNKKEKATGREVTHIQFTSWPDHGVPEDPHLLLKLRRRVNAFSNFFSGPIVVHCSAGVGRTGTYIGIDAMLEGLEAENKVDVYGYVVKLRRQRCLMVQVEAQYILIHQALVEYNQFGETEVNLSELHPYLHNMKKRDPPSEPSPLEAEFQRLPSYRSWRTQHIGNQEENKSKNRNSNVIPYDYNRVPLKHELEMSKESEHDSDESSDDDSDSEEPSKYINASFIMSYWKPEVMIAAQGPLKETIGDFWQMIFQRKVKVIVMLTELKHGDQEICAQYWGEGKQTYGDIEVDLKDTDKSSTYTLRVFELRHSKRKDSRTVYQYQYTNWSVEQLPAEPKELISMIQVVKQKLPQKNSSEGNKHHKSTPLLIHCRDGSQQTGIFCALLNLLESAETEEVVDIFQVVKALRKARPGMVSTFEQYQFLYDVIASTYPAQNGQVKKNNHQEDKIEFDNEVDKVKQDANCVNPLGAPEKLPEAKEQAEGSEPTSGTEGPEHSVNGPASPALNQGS

[7] = molecular target: T3, M-phase inducer phosphatase 2 (Homo sapiens, UniProt P30305); assay: In vitro inhibitory activity against recombinant human Cdc25B using fluorescein diphosphate (FDP) as a substrate
T3 sequence (P30305 whole entry): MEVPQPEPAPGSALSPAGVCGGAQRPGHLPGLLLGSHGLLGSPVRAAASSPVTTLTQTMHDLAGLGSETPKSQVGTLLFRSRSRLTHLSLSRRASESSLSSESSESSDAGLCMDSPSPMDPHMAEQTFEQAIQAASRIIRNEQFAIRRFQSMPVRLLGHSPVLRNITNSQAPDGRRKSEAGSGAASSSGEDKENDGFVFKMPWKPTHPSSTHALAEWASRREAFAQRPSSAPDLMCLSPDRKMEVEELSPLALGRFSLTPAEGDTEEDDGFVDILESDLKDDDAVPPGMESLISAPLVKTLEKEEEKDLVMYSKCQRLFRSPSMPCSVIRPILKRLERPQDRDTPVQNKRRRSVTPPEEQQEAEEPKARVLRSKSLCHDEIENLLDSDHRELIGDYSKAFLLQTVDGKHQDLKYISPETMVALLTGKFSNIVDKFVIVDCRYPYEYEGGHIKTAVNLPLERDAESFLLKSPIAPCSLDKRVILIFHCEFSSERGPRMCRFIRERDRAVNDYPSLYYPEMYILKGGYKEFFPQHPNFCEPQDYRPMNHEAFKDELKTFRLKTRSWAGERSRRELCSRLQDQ

[8] = In vitro inhibitory activity against recombinant human PPI using fluorescein diphosphate (FDP) as a substrate
[9] = system: Mus musculus; assay: In vivo test to determine the ability to reduce plasma glucose levels in ob/ob mice at oral dose of 25 mg/kg/day for 5 days; Active; format: functional, organism-based

Receptor-type tyrosine-protein phosphatase F, sequence (P10586 whole entry): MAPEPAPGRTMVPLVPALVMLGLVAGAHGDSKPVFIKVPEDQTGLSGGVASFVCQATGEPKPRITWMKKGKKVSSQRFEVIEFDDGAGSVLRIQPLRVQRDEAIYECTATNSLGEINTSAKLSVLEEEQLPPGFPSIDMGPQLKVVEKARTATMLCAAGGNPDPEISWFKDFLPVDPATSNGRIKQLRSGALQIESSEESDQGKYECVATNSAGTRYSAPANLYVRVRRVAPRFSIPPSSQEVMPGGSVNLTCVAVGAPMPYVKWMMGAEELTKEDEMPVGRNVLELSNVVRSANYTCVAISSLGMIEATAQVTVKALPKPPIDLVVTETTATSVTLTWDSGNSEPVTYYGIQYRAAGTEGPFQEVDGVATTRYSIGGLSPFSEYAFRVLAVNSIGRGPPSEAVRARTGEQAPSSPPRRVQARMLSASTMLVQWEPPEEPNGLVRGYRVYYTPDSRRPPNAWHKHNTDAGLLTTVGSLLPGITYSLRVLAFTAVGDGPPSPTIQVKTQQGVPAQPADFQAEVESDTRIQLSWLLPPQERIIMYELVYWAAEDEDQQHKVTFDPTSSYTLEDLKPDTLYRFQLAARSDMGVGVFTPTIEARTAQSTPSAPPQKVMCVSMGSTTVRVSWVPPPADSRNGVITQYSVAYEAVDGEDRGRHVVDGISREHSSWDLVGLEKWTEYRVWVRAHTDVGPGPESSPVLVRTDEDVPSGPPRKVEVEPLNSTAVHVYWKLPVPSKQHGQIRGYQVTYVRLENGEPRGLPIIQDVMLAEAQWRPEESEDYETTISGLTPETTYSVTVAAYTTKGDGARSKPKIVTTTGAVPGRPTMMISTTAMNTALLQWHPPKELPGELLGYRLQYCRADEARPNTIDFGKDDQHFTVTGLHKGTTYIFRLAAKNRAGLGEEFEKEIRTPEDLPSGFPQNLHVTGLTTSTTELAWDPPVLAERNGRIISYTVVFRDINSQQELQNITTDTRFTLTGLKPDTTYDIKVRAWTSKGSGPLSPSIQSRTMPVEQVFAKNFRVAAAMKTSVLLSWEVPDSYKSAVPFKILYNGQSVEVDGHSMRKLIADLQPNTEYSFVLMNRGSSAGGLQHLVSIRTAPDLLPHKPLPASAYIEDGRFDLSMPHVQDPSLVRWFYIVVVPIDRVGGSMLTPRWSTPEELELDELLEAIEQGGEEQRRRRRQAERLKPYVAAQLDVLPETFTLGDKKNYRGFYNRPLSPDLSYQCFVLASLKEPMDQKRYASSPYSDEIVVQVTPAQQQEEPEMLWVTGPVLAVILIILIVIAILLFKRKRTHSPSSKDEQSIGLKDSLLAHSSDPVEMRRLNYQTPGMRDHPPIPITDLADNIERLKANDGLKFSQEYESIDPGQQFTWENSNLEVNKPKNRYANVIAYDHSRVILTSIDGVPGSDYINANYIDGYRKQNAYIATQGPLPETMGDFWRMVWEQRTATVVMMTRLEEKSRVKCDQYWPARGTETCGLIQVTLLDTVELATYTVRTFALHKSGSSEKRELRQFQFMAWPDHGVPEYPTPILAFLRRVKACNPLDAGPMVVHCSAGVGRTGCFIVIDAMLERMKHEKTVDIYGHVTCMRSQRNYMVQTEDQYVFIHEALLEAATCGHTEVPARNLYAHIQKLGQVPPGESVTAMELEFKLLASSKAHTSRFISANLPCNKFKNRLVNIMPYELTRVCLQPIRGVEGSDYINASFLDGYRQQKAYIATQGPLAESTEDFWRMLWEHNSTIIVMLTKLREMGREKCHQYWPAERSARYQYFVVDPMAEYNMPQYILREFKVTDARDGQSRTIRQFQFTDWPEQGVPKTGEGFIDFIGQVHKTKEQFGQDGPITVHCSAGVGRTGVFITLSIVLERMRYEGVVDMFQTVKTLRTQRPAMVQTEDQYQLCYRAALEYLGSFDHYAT

COC1=CC(=O)C(=O)c2ccccc21
IC50 ([1]; read-out: IC50): 29.1 µM

CCCCCOc1ccc2c(c1)C(c1ccccc1)=CC(=O)C2=O
IC50 [2]: Not Active

CCOC(=O)COc1ccc(C2=CC(=O)C(=O)c3ccccc32)cc1
IC50 ([1]; read-out: IC50): 1.07 µM

O=C1C=C(c2cccc3ccccc23)c2ccccc2C1=O
IC50 ([1]; read-out: IC50): 2.15 µM

CCCCC1=CC(=O)C(=O)c2ccccc21
IC50 [2]: Not Active

CCCCCCC1=CC(=O)C(=O)c2ccccc21
IC50 ([1]; read-out: IC50): 3.3 µM

O=C(O)COc1ccc(CC2=C(n3ccc4ccccc43)c3ccccc3C(=O)C2=O)cc1
IC50 [3]: 1.01 µM

O=C(Nc1ccc2c(c1)C(=O)C(=O)C=C2c1ccccc1)OCc1ccccc1
IC50 ([1]; read-out: IC50): 2.25 µM

O=C1C=C(c2c[nH]c3ccccc23)c2ccccc2C1=O
IC50 [4]: 25.6 µM | IC50 [5]: 10.2 µM | IC50 [6]: 3.07 µM | IC50 [7]: 1.95 µM | IC50 [8]: 3.19 µM | IC50 ([1]; read-out: IC50): 1.13 µM

O=C1C=C(C2CCCCC2)c2ccccc2C1=O
IC50 [4]: 17.9 µM | IC50 [5]: 8.99 µM | IC50 [6]: 3.27 µM | IC50 [7]: 3 µM | IC50 [8]: 8.06 µM | IC50 ([1]; read-out: IC50): 0.32 µM

CC(C)(C)OC(=O)COc1ccc(CC2=C(c3ccccc3)c3ccccc3C(=O)C2=O)cc1
IC50 [3]: 1.48 µM

COC(=O)CCc1ccc2c(c1)C(n1ccc3ccccc31)=CC(=O)C2=O
IC50 [3]: 0.92 µM

CC(C)C1=CC(=O)C(=O)c2ccccc21
IC50 ([1]; read-out: IC50): 10.1 µM

COC(=O)c1ccc(C2=CC(=O)C(=O)c3ccccc32)cc1
IC50 [4]: 12 µM | IC50 [6]: 1.65 µM | IC50 [7]: 2.13 µM | IC50 ([1]; read-out: IC50): 1.54 µM

CCCCCCCCCCC1=CC(=O)C(=O)c2ccccc21
IC50 [2]: Not Active

O=C1C=C(c2c[nH]c3cc(C(=O)O)ccc23)c2ccccc2C1=O
IC50 ([1]; read-out: IC50): 4.56 µM

O=C1C=C(OCCCO)c2ccccc2C1=O
IC50 ([1]; read-out: IC50): 36.5 µM

O=C1C=C(c2c(-c3ccccc3)[nH]c3ccccc23)c2ccccc2C1=O
IC50 [2]: Not Active

COc1ccc(C2=CC(=O)C(=O)c3ccccc32)cc1
IC50 ([1]; read-out: IC50): 5.24 µM

O=C(O)COc1ccc(CC2=C(c3ccccc3)c3ccccc3C(=O)C2=O)cc1
IC50 [3]: 1.54 µM

CCOC(=O)CCC1=C(c2ccccc2)c2ccccc2C(=O)C1=O
IC50 [3]: 0.43 µM

O=C1C=C(N2CCCC2)c2ccccc2C1=O
IC50 [1]: Not Active

COC(=O)CCC1=C(n2ccc3ccccc32)c2ccc(CCC(=O)OC)cc2C(=O)C1=O
IC50 [3]: 0.94 µM

Cc1c(C2=CC(=O)C(=O)c3ccccc32)c2ccccc2n1C
IC50 [2]: Not Active

O=C1C=C(c2c[nH]c3ccc(C(=O)O)cc23)c2ccccc2C1=O
IC50 ([1]; read-out: IC50): 3 µM

O=C1C=C(C2CCCC2)c2ccccc2C1=O
IC50 ([1]; read-out: IC50): 4.2 µM

CCCCCOc1ccc2c(c1)C(=O)C(=O)C=C2c1ccccc1
IC50 ([1]; read-out: IC50): 0.92 µM

CCOC(=O)COc1ccccc1C1=CC(=O)C(=O)c2ccccc21
IC50 ([1]; read-out: IC50): 2.15 µM

O=C1C=C(c2ccccc2)c2ccccc2C1=O
IC50 [4]: 21.1 µM | IC50 [6]: 0.84 µM | IC50 [7]: 9.52 µM | IC50 [8]: 8.37 µM | IC50 ([1]; read-out: IC50): 0.86 µM

O=C1C=C(c2ccc(-c3ccccc3)cc2)c2ccccc2C1=O
IC50 ([1]; read-out: IC50): 5.4 µM

O=C1C=C(c2ccccc2[N+](=O)[O-])c2ccccc2C1=O
IC50 ([1]; read-out: IC50): 1.17 µM

O=C1C=C(c2cc(F)ccc2F)c2ccccc2C1=O
IC50 ([1]; read-out: IC50): 0.5 µM

CCOC(=O)CCC1=C(n2ccc3ccccc32)c2ccccc2C(=O)C1=O
IC50 [3]: 0.27 µM

COc1ccc2c(c1)C(=O)C(=O)C=C2c1ccccc1
IC50 ([1]; read-out: IC50): 2.04 µM

CCOC(=O)c1ccc(CCC2=C(c3ccccc3)c3ccccc3C(=O)C2=O)cc1
IC50 [3]: 1.01 µM

O=C1C=C(c2cc(Cl)ccc2Cl)c2ccccc2C1=O
IC50 ([1]; read-out: IC50): 5.05 µM

O=C(Nc1cccc2c1C(=O)C(=O)C=C2c1ccccc1)OCc1ccccc1
IC50 ([1]; read-out: IC50): 1.34 µM

CN(C1=CC(=O)C(=O)c2ccccc21)c1ccccc1
IC50 ([1]; read-out: IC50): 34.9 µM

O=C1C=C(c2ccc(O)cc2)c2ccccc2C1=O
IC50 ([1]; read-out: IC50): 0.44 µM

O=C1C=Cc2ccccc2C1=O [1,2-NAPHTHOQUINONE]
IC50 [3]: 24.6 µM

CCOC(=O)Nc1cccc2c1C(=O)C(=O)C=C2c1ccccc1
IC50 ([1]; read-out: IC50): 0.65 µM

NC1=CC(=O)C(=O)c2ccccc21 [4-AMINO-[1,2]NAPHTHOQUINONE]
IC50 ([1]; read-out: IC50): 24.6 µM

CC(C)(C)c1cc(C2=CC(=O)C(=O)c3ccccc32)cc(C(C)(C)C)c1O
IC50 ([1]; read-out: IC50): 5.73 µM

COC(=O)CCC1=C(c2ccccc2)c2cc(CCC(=O)OC)ccc2C(=O)C1=O
IC50 [3]: 0.68 µM

CCN(CC)C(=O)CCC1=C(c2ccccc2)c2ccccc2C(=O)C1=O
IC50 [3]: 0.61 µM

O=C1C=C(Cc2ccccc2)c2ccccc2C1=O
IC50 ([1]; read-out: IC50): 1.42 µM

COC(=O)CCc1ccc2c(c1)C(c1ccccc1)=CC(=O)C2=O
IC50 [3]: 0.33 µM

COC(=O)C(Cc1ccccc1)Oc1ccc2c(c1)C(=O)C(=O)C=C2c1ccccc1 (stereo unspecified)
IC50 ([1]; read-out: IC50): 2.54 µM

CCCCCOC1=C(c2ccccc2)c2ccccc2C(=O)C1=O
IC50 ([1]; read-out: IC50): 2.69 µM

CC(C)(C)OC(=O)COc1ccc(CC2=C(n3ccc4ccccc43)c3ccccc3C(=O)C2=O)cc1
IC50 [3]: 0.65 µM | Reduction [9]: Active

O=C1C=C(c2ccccc2O)c2ccccc2C1=O
IC50 ([1]; read-out: IC50): 1.6 µM

O=C1C=C(n2ccc3ccccc32)c2ccc(OC(Cc3ccccc3)C(=O)O)cc2C1=O (stereo unspecified)
IC50 ([1]; read-out: IC50): 2.07 µM

O=C1C=C(S(=O)(=O)O)c2ccccc2C1=O
IC50 ([1]; read-out: IC50): 5.29 µM
